Assay results as given in ChEMBL document CHEMBL1136653, “Discovery of a potent and selective agonist of the prostaglandin EP4 receptor” (Bioorg Med Chem Lett, 2003).

Key:
[1] = target: T1, Prostaglandin D2 receptor (Homo sapiens, UniProt Q13258); test: Binding affinity towards DP receptor expressed in HEK293 ebna cells recombinantly expressing the corresponding human prostanoid cDNAs; assay type: cell-based
T1 sequence (Q13258 whole entry): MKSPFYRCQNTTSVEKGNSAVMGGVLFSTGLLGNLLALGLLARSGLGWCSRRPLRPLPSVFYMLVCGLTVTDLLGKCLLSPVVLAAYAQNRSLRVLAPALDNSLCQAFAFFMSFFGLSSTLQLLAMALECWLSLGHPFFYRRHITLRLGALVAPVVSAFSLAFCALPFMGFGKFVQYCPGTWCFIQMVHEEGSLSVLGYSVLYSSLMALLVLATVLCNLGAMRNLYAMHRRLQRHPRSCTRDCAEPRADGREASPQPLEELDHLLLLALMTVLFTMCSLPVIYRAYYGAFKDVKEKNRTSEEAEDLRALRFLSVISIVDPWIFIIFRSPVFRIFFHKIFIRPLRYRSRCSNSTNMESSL
In short: (§1)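 Competition binding used membrane preparations, not intact cells, from HEK293ebna cells expressing each recombinant human prostanoid receptor cDNA.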

[2] = target: T2, Prostaglandin E2 receptor EP3 subtype (Homo sapiens, UniProt P43115); test: Binding affinity towards EP3 receptor expressed in HEK293 ebna cells recombinantly expressing the corresponding human prostanoid cDNAs; assay type: cell-based; in short: as §1
T2 sequence (P43115 whole entry): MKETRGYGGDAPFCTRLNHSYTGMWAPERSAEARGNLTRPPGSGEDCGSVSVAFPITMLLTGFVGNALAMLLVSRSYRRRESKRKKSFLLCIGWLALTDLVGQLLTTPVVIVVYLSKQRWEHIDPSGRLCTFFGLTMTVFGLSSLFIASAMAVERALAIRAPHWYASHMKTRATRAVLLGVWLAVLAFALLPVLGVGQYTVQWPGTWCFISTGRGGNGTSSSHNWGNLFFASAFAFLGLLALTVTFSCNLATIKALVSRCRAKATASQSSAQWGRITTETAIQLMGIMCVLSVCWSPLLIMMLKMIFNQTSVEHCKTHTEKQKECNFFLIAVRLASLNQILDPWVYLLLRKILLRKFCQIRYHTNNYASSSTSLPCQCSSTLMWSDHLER

[3] = target: T3, Prostaglandin E2 receptor EP1 subtype (Homo sapiens, UniProt P34995); test: Binding affinity towards EP1 receptor expressed in HEK293 ebna cells recombinantly expressing the corresponding human prostanoid cDNAs; assay type: cell-based; in short: as §1
T3 sequence (P34995 whole entry): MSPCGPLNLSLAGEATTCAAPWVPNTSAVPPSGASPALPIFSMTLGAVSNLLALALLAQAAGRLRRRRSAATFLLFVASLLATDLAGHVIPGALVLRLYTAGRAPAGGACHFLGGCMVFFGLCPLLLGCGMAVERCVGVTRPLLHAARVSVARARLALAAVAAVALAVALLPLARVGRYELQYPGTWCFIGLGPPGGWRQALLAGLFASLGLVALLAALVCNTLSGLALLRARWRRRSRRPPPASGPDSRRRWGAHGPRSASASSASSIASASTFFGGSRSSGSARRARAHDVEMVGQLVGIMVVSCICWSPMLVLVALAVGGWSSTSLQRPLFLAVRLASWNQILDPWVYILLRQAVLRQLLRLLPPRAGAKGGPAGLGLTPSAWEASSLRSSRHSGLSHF

Thromboxane A2 receptor = target: T4, Thromboxane A2 receptor (Homo sapiens, UniProt P21731); test: Binding affinity towards TP receptor expressed in HEK293 ebna cells recombinantly expressing the corresponding human prostanoid cDNAs; assay type: cell-based; in short: as §1
T4 sequence (P21731 whole entry): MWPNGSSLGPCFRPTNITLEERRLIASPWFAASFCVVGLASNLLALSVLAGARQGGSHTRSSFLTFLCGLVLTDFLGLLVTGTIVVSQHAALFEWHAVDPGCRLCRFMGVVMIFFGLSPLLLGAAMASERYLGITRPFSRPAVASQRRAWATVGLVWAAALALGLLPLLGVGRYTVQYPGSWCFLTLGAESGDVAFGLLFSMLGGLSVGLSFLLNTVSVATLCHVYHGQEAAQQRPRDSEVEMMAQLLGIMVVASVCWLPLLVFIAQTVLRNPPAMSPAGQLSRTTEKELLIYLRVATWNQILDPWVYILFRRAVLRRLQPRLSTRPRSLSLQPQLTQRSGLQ

[4] = target: Prostaglandin E2 receptor EP2 subtype (Homo sapiens, UniProt P43116); test: Binding affinity towards EP2 receptor expressed in HEK293 ebna cells recombinantly expressing the corresponding human prostanoid cDNAs; assay type: cell-based; in short: as §1
Prostacyclin receptor = Prostacyclin receptor (Homo sapiens, UniProt P43119); test: Binding affinity towards IP receptor expressed in HEK293 ebna cells recombinantly expressing the corresponding human prostanoid cDNAs; assay type: cell-based; in short: as §1
[5] = target: Prostaglandin F2-alpha receptor (Homo sapiens, UniProt P43088); test: Binding affinity towards FP receptor expressed in HEK293 ebna cells recombinantly expressing the corresponding human prostanoid cDNAs; assay type: cell-based; in short: as §1
[6] = target: T5, Prostaglandin E2 receptor EP4 subtype (Homo sapiens, UniProt P35408); test: Binding affinity towards EP4 receptor expressed in HEK293 ebna cells recombinantly expressing the corresponding human prostanoid cDNAs; assay type: cell-based
[7] = Half-life after intravenous dose in rat; assay type: ADME, organism-based; settings: in vivo
[8] = target: T5, Prostaglandin E2 receptor EP4 subtype; test: Inhibitory activity against human EP4 receptor expressed in HEK293 ebna cells; assay type: cell-based
[9] = target: T5, Prostaglandin E2 receptor EP4 subtype; test: EP4 agonist potency utilizing a stable clone of pSV40-EP4 transfected into HEK293 cells expressing EP4 receptor; assay type: functional, cell-based
In short: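 A HEK293 stable clone carried pSV40-EP4 at about 50 fmol/mg receptor. Whole-cell cAMP assay: 1×10⁵ cells per sample were suspended in 0.2 mL HBSS with 2 mM IBMX. Compound or PGE₂ was given in DMSO at a constant final 1.8% (v/v). Incubation ran 10 min at 37 °C and was stopped by 3 min in boiling water. cAMP was read by [¹²⁵I]cAMP scintillation proximity assay.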

Chain of Prostaglandin F2-alpha receptor (P43088 whole entry): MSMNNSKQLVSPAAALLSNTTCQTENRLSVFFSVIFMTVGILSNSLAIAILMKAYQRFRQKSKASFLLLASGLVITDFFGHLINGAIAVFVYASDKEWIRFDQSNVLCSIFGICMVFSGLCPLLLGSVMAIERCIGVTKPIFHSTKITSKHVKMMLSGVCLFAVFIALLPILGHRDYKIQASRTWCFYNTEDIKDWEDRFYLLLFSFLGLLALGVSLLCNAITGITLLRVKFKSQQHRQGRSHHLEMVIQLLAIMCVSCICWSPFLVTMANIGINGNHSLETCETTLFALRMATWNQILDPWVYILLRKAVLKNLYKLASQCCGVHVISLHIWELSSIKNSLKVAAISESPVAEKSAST
T5 sequence (P35408 whole entry): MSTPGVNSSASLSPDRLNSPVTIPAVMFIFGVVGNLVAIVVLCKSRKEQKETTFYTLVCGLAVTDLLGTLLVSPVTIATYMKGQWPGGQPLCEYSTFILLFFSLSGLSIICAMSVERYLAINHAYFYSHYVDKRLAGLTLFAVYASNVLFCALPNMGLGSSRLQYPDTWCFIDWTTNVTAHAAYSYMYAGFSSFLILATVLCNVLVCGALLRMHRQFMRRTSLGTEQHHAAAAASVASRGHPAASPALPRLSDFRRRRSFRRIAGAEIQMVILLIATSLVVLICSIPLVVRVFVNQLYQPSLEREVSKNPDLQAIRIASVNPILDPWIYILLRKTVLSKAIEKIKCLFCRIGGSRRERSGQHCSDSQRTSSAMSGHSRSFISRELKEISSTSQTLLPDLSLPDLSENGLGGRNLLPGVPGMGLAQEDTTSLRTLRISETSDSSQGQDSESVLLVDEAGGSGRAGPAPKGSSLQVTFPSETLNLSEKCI
Chain of Prostaglandin E2 receptor EP2 subtype (P43116 whole entry): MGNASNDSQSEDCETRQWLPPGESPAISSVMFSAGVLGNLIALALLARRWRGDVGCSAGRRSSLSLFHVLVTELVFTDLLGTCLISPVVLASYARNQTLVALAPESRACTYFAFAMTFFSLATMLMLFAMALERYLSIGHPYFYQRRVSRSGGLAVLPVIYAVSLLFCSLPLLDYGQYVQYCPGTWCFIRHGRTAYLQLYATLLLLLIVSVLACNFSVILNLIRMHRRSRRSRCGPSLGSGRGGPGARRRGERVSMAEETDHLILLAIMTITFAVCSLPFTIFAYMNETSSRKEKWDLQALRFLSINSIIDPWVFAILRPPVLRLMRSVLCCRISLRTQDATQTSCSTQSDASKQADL
Chain of Prostacyclin receptor (P43119 whole entry): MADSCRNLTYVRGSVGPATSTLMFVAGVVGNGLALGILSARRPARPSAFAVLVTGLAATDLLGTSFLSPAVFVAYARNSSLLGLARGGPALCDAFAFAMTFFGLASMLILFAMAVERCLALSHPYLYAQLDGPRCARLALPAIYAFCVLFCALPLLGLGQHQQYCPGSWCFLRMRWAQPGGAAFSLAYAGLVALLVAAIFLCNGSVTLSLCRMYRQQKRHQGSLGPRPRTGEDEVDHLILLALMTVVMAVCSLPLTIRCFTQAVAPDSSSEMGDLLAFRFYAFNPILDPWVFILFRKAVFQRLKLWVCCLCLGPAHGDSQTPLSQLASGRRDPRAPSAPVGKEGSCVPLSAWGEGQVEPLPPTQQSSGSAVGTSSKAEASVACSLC

Structure (SMILES) | Ki [1] [µM] | Ki [2] [µM] | Ki [3] [µM] | Ki (Thromboxane A2 receptor) [µM] | Ki [4] [µM] | Ki (Prostacyclin receptor) [µM] | Ki [5] [µM] | Ki [6] [µM] | half-life [7] [min] | IC50 [8] [µM] | EC50 [9] [µM]
O=C1CC[C@H](/C=C/C(O)Cc2ccccc2)N1CCCCSc1nnn[nH]1 (some centres not stated) | > 13 | > 13 | > 13 | > 13 | > 13 | > 13 | > 13 | 0.243 |  |  | 
O=C(O)CCCCCCN1C(=O)CC[C@@H]1/C=C/C(O)CCc1ccccc1 (some centres not stated) | > 13 | 2.01 | > 13 | > 13 | > 13 | > 13 | > 13 | 0.102 |  |  | 
O=C(O)CCSCCCCN1C(=O)CC[C@@H]1/C=C/C(O)Cc1ccccc1 (some centres not stated) | > 13 | > 13 | > 13 | > 13 | > 13 | > 13 | > 13 | 0.14 |  |  | 
O=C1CC[C@H](/C=C/C(O)Cc2ccccc2)N1CCCCSCc1nn[nH]n1 (some centres not stated) | > 13 | > 13 | > 13 | > 13 | > 13 | > 13 | > 13 | 0.066 |  |  | 
O=C(O)CSCCCCN1C(=O)CC[C@@H]1/C=C/C(O)Cc1ccccc1 (some centres not stated) | > 13 | > 13 | > 13 | > 13 | > 13 | > 13 | > 13 | 0.013 |  |  | 
CC(O)(/C=C/[C@H]1CCC(=O)N1CCCCCCC(=O)O)Cc1ccccc1 (some centres not stated) | > 13 | > 13 | > 13 | > 13 | > 13 | > 13 | > 13 | 2.1 |  |  | 
COC(=O)CSCCCCN1C(=O)CC[C@@H]1/C=C/C(O)Cc1ccccc1 (some centres not stated) | > 13 | > 13 | > 13 | > 13 | > 13 | > 13 | > 13 | 0.443 |  |  | 
O=C(O)CCCCCCN1C(=O)CC[C@@H]1/C=C/C(O)C1(c2ccccc2)CC1 (some centres not stated) | > 13 | 3.34 | > 13 | > 13 | > 13 | > 13 | > 13 | 0.012 |  |  | 
COCc1cccc(CC(O)/C=C/[C@H]2CCC(=O)N2CCCCCCC(=O)O)c1 (some centres not stated) | > 13 | > 13 | > 13 | > 13 | > 13 | > 13 | > 13 | 0.0036 |  |  | 
O=C1CC[C@H](/C=C/[C@@H](O)Cc2ccccc2)N1CCCCCCc1nnn[nH]1.O=C1CC[C@H](/C=C/[C@H](O)Cc2ccccc2)N1CCCCCCc1nnn[nH]1 | > 13 | > 13 | > 13 | > 13 | > 13 | > 13 | > 13 | 0.0025 |  |  | 
CCCCCC(O)/C=C/[C@@H]1CCC(=O)N1CCCCCCC(=O)O (some centres not stated) | > 13 | 1.22 | > 13 | > 13 | > 13 | > 13 | > 13 | 1.41 |  |  | 
CCCCCC(O)CC[C@@H]1CCC(=O)N1CCCCCCC(=O)O (some centres not stated) | > 13 | 2.32 | > 13 | > 13 | 3.61 | > 13 | > 13 | 1.11 |  |  | 
CC(C)(c1ccccc1)C(O)/C=C/[C@H]1CCC(=O)N1CCCCCCC(=O)O (some centres not stated) | > 13 | 10.6 | > 13 | > 13 | > 13 | > 13 | > 13 | 0.062 |  |  | 
O=C1CC[C@H](/C=C/[C@H](O)Cc2ccccc2)N1CCCCCCc1nnn[nH]1 | > 13 | > 13 | > 13 | > 13 | > 13 | > 13 | > 13 | 0.23 |  |  | 
CCCCCC(O)CC[C@H]1CCC(=O)N1CCCCCCC(=O)O (some centres not stated) | > 13 | 0.7 | > 13 | > 13 | 4.05 | > 13 | > 13 | 0.028 |  |  | 
CCCCCC(O)CCC1CCC(=O)N1CCCCCCC(=O)O (configuration not stated) | > 13 | 2 | > 13 | > 13 | 3 | > 13 | > 13 | 0.035 |  |  | 
O=C(O)CCCCCCN1C(=O)CC[C@@H]1/C=C/C(O)Cc1ccccc1 (some centres not stated) | > 13 | > 13 | > 13 | > 13 | > 13 | > 13 | > 13 |  | < 20 |  | 
O=C(O)CCCCCCN1C(=O)CC[C@@H]1/C=C/C(O)C1CCCCC1 (some centres not stated) | > 13 | > 13 | > 13 | > 13 | > 13 | > 13 | > 13 | 3.5 |  |  | 
CCCCCC(O)/C=C/[C@H]1CCC(=O)N1CCCCCCC(=O)O (some centres not stated) | > 13 | 0.419 | > 13 | > 13 | 6.68 | > 13 | > 13 | 0.006 |  |  | 
O=C1CC[C@H](/C=C/[C@@H](O)Cc2ccccc2)N1CCCCCCc1nnn[nH]1 | > 13 | > 13 | > 13 | > 13 | > 13 | > 13 | > 13 | 0.0012 |  | 0.0014 | 0.0025
